Test results as given in PMC9527016 (Toxicology letters, 2020).

Experiments:
[1] = system: cysteine peptide Ac-RFAACAA-COOH; assay: Cysteine peptide depletion, RapidFire-MS/MS DPRA; type: biochemical; conditions: for Detection as sensitizer in the cysteine peptide depletion assay: threshold defined by OECD test guideline 442C
[2] = system: lysine peptide Ac-RFAAKAA-COOH; assay: Lysine peptide depletion, HPLC-TOF-MS; type: biochemical
How it was run: (§1)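 Peptide mixtures are separated on a C18 column (2.1×150 mm, 1.7 μm) at 60 °C and 0.4 mL/min. Mobile phases are water and acetonitrile with 0.1% formic acid, run over a 22 min gradient. Detection is by positive-mode ESI-TOF MS over m/z 150–1700. Seven concentrations of test compound are tested. Integrated lysine or alanine peptide area is normalised to the DMSO control.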

[3] = system: alanine peptide Ac-RFAAAAA-COOH; assay: Alanine peptide; type: biochemical
How it was run: (§2)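 Lysine peptide (Ac-RFAAKAA-COOH) and alanine internal-standard peptide are mixed, each at 0.5 mM final, in acetate ammonia buffer pH 10.2. Test compound in DMSO […] is added in a 384-well plate and incubated 24 h at room temperature. The range is 12 μM–50 mM or 25 μM–100 mM. Samples are diluted to 0.05 μM, then analysed by C4 SPE with triple-quadrupole MRM. Peptide area is normalised to DMSO wells.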

[4] = system: alanine peptide Ac-RFAAAAA-COOH; assay: Alanine peptide signal, HPLC-TOF-MS; type: biochemical
How it was run: as §1

[5] = system: cysteine peptide Ac-RFAACAA-COOH; assay: Confirmation of chemical-cysteine peptide adduct by HPLC-TOF-MS; type: biochemical; conditions: HPLC-TOF-MS after 24 h incubation; Figure 6
How it was run: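 Cysteine peptide (Ac-RFAACAA-COOH) is mixed with alanine peptide and incubated with test compound for 24 h. The mixture is run by C18 LC (60 °C, 0.4 mL/min, 22 min water/acetonitrile 0.1% formic acid gradient) with positive-mode ESI-TOF MS over m/z 150–1700. Total ion chromatograms are recorded, and mass spectra of selected peaks are inspected for adduct or peptide dimer masses.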

[6] = system: lysine peptide Ac-RFAAKAA-COOH; assay: Lysine peptide depletion, RapidFire-MS/MS DPRA; type: biochemical
How it was run: as §2

lysine peptide = conditions: cited from earlier work
[7] = Precipitation in lysine peptide buffer; type: physicochemical; conditions: 100 mM added into the lysine peptide buffer

C=C(C)C(=O)OCC(C)O (stereo not shown) [2-Propenoic acid, 2-methyl-, monoester with 1,2-propanedio]
Detection as sensitizer in the cysteine peptide depletion assay [1]: not detected

O=C/C=C/c1ccccc1 [Cinnamic aldehyde]
Lysine peptide signal, HPLC-TOF-MS ([2]; at 100 mM, Figure 5B): slight decrease | Decrease in alanine peptide signal (depletion), RapidFire-MS/MS ([3]; high concentrations (above 1 mM), area normalized to DMSO, Figure 5A): > 60% | Alanine peptide signal, HPLC-TOF-MS ([4]; 7-point concentration range, Figure 5A): no changes were observed | Adduct formation with cysteine peptide [5]: formed adduct peak with cysteine peptide

CCCCCCCCCCCCOC(=O)c1cc(O)c(O)c(O)c1 [Dodecyl gallate]
Detection as sensitizer in the cysteine peptide depletion assay [1]: not detected

C=CC(=O)OCC [Ethyl acrylate]
Detection as sensitizer in the cysteine peptide depletion assay [1]: not detected | Depletion of the lysine peptide at the highest tested concentrations [6]: more than 50%

C=C(C)C(=O)OCCOC(=O)C(=C)C [Ethylene glycol dimethacrylate]
Adduct formation with cysteine peptide [5]: formed adduct peak with cysteine peptide

O=CCCCC=O [Glutaraldehyde]
Lysine peptide signal vs concentration, HPLC-TOF-MS ([2]; Figure 5E): decreased in a concentration-dependent manner | Alanine peptide signal vs concentration, RapidFire-MS/MS ([3]; Figure 5D): decreased in a concentration-dependent manner | Alanine peptide signal vs concentration, HPLC-TOF-MS ([4]; Figure 5D): decreased in a concentration-dependent manner | Depletion of the lysine peptide at the highest tested concentrations [6]: more than 50% | Lysine peptide signal vs concentration, RapidFire-MS/MS ([6]; lysine peptide area only, Figure 5E): decreased in a concentration-dependent manner

Oc1ccc(O)cc1 [Hydroquinone]
Depletion of the lysine peptide (lysine peptide; at 0.5 mM, ref Gerberick et al., 2004): 83.3% | Depletion of the lysine peptide at the highest tested concentrations [6]: more than 50%

C=CC(=O)OCCO [Hydroxyethyl acrylate]
Depletion of the lysine peptide at the highest tested concentrations [6]: more than 50%

O=C(NCNC(=O)NC1C(=O)NC(=O)N1CO)NC1C(=O)NC(=O)N1CO (stereo not shown) [Imidazolidinyl urea]
Detection as sensitizer in the cysteine peptide depletion assay [1]: not detected

CCCCCCCCCCCCCCCC(=O)Cl [Palmitoyl chloride]
Detection as sensitizer in the cysteine peptide depletion assay [1]: not detected | Lysine peptide depletion (literature) (lysine peptide; ref No, O.T., 2015): almost completely depleted lysine peptide | Precipitation on addition to lysine peptide buffer [7]: immediate precipitation

O=CCc1ccccc1 [Phenylacetaldehyde]
Detection as sensitizer in the cysteine peptide depletion assay [1]: not detected

CCCOC(=O)c1cc(O)c(O)c(O)c1 [Propyl gallate]
Depletion of the lysine peptide at the highest tested concentrations [6]: more than 50%

CCCCCC [n-Hexane]
Efficacy (% peptide depletion), cysteine peptide ([1]; pH 7.5): Inactive | IC50 (M), depletion of cysteine peptide ([1]; pH 7.5): Inactive
